Measurements published in ChEMBL document CHEMBL3804761, “Synthesis of a stable and orally bioavailable englerin analogue” (Bioorg Med Chem Lett, 2016).

How the values were obtained:
Assay type in all cases: functional
[1] = Growth inhibition of human RPMI8226 cells incubated for 48 hrs by sulforhodamine B assay; settings: RPMI-8226, 48 h; for CC50: read-out: pLC50 (the source's name) (converted); for TGI: read-out: pTGI (converted)
In short: (§1)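 NCI 60-cell-line panel, standard protocol. Cells exposed to compound for two days, growth read by sulforhodamine B staining. Tested at five 10-fold dilutions, top concentration 100 µM, to give dose-response curves.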

[2] = tested on: SK-MEL-28; assay: Growth inhibition of human SK-MEL-28 cells assessed as cell growth at 10 uM incubated for 48 hrs by sulforhodamine B assay relative to control; settings: SK-MEL-28, 48 h, read-out: Activity
In short: (§2)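 Run in the standard NCI 60-cell-line screen. Cells were exposed to drug for two days, and the read-out was sulforhodamine B staining. Compound was tested at a single final concentration of 10 µM in every line, and results are reported as growth percent.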

[3] = tested on: NCI-H226; assay: Growth inhibition of human NCI-H226 cells incubated for 48 hrs by sulforhodamine B assay; settings: NCI-H226, 48 h; for TGI: read-out: pTGI (converted); in short: as §1
[4] = tested on: NCI/ADR-RES; assay: Growth inhibition of human NCI/ADR-RES cells assessed as cell growth at 10 uM incubated for 48 hrs by sulforhodamine B assay relative to control; settings: read-out: Activity; in short: as §2
[5] = tested on: T47D; assay: Growth inhibition of human T47D cells assessed as cell growth at 10 uM incubated for 48 hrs by sulforhodamine B assay relative to control; settings: read-out: Activity
In short: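 NCI 60-cell line standard protocol, one-dose screen: single final concentration 10 µM, 2-day drug exposure, sulforhodamine B (SRB) endpoint; read-out is growth percent relative to untreated control.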

[6] = tested on: 786-0; assay: Growth inhibition of human 786-0 cells assessed as cell growth at 10 uM incubated for 48 hrs by sulforhodamine B assay relative to control; settings: 786-0, 48 h, read-out: Activity; in short: as §2
[7] = tested on: HT-29; assay: Growth inhibition of human HT-29 cells incubated for 48 hrs by sulforhodamine B assay; settings: HT-29, 48 h; for TGI: read-out: pTGI (converted); in short: as §1
[8] = tested on: T47D; assay: Growth inhibition of human T47D cells incubated for 48 hrs by sulforhodamine B assay; settings: for CC50: read-out: pLC50 (the source's name) (converted); for TGI: read-out: pTGI (converted)
In short: (§3)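 Tested in the standard NCI 60-cell-line protocol with two-day drug exposure and a sulforhodamine B endpoint. Compounds were first screened at a single final concentration of 10 µM, reported as growth percent. They were then run as five 10-fold dilutions starting from a high concentration of 100 µM to give dose-response curves.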

[9] = tested on: A549; assay: Growth inhibition of human A549/ATCC cells incubated for 48 hrs by sulforhodamine B assay; settings: A549, 48 h; for TGI: read-out: pTGI (converted); in short: as §1
[10] = Growth inhibition of human HOP62 cells incubated for 48 hrs by sulforhodamine B assay; settings: HOP-62, 48 h; for TGI: read-out: pTGI (converted); in short: as §1
[11] = tested on: HT-29; assay: Growth inhibition of human HT-29 cells assessed as cell growth at 10 uM incubated for 48 hrs by sulforhodamine B assay relative to control; settings: HT-29, 48 h, read-out: Activity; in short: as §2
[12] = Growth inhibition of human SF268 cells incubated for 48 hrs by sulforhodamine B assay; settings: SF-268, 48 h; for TGI: read-out: pTGI (converted); in short: as §1
[13] = Growth inhibition of human LOXIMVI cells incubated for 48 hrs by sulforhodamine B assay; settings: LOX IMVI; for TGI: read-out: pTGI (converted); in short: as §1
[14] = tested on: NCI-H522; assay: Growth inhibition of human NCI-H522 cells incubated for 48 hrs by sulforhodamine B assay; settings: NCI-H522, 48 h; for TGI: read-out: pTGI (converted); in short: as §1
[15] = Growth inhibition of human IGROV1 cells assessed as cell growth at 10 uM incubated for 48 hrs by sulforhodamine B assay relative to control; settings: IGROV-1, 48 h, read-out: Activity; in short: as §2
[16] = Growth inhibition of human BT549 cells incubated for 48 hrs by sulforhodamine B assay; settings: BT-549, 48 h; for CC50: read-out: pLC50 (the source's name) (converted); for TGI: read-out: pTGI (converted); in short: as §1
[17] = Growth inhibition of human Caki1 cells assessed as cell growth at 10 uM incubated for 48 hrs by sulforhodamine B assay relative to control; settings: CAKI-1, 48 h, read-out: Activity; in short: as §2
[18] = tested on: U-251; assay: Growth inhibition of human U251 cells incubated for 48 hrs by sulforhodamine B assay; settings: U-251, 48 h; for TGI: read-out: pTGI (converted); in short: as §3
[19] = tested on: SR; assay: Growth inhibition of human SR cells incubated for 48 hrs by sulforhodamine B assay; settings: for TGI: read-out: pTGI (converted); in short: as §3
[20] = Growth inhibition of human OVCAR5 cells incubated for 48 hrs by sulforhodamine B assay; settings: OVCAR-5, 48 h; for TGI: read-out: pTGI (converted); in short: as §1
[21] = tested on: MDA-MB-435; assay: Growth inhibition of human MDA-MB-435 cells assessed as cell growth at 10 uM incubated for 48 hrs by sulforhodamine B assay relative to control; settings: MDA-MB-435, 48 h, read-out: Activity; in short: as §2
[22] = tested on: Malme-3M; assay: Growth inhibition of human MALME-3M cells incubated for 48 hrs by sulforhodamine B assay; settings: for TGI: read-out: pTGI (converted); in short: as §1
[23] = tested on: SN12C; assay: Growth inhibition of human SN12C cells assessed as cell growth at 10 uM incubated for 48 hrs by sulforhodamine B assay relative to control; settings: read-out: Activity; in short: as §2
[24] = Growth inhibition of human HOP92 cells assessed as cell growth at 10 uM incubated for 48 hrs by sulforhodamine B assay relative to control; settings: HOP-92, 48 h, read-out: Activity
In short: (§4)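 Single-dose screen in the NCI 60-cell-line panel at one final concentration of 10 µM. Two-day drug exposure with a sulforhodamine B endpoint. Values are growth percent for each cell line.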

[25] = Growth inhibition of human OVCAR8 cells incubated for 48 hrs by sulforhodamine B assay; settings: OVCAR-8, 48 h; for TGI: read-out: pTGI (converted); in short: as §1
[26] = tested on: Malme-3M; assay: Growth inhibition of human MALME-3M cells assessed as cell growth at 10 uM incubated for 48 hrs by sulforhodamine B assay relative to control; settings: read-out: Activity; in short: as §2
[27] = Growth inhibition of human SF539 cells assessed as cell growth at 10 uM incubated for 48 hrs by sulforhodamine B assay relative to control; settings: SF-539, 48 h, read-out: Activity; in short: as §4
[28] = Growth inhibition of human OVCAR8 cells assessed as cell growth at 10 uM incubated for 48 hrs by sulforhodamine B assay relative to control; settings: OVCAR-8, 48 h, read-out: Activity; in short: as §2
[29] = tested on: NCI-H460; assay: Growth inhibition of human NCI-H460 cells assessed as cell growth at 10 uM incubated for 48 hrs by sulforhodamine B assay relative to control; settings: NCI-H460, 48 h, read-out: Activity; in short: as §2

## C/C(=C\C(=O)O[C@H]1[C@@H]2[C@H](C)CC[C@H]2[C@]2(C)O[C@@]1(C(C)C)C[C@H]2NC(=O)CO)c1ccccc1
[1]
  GI50: 19.5 µM
  CC50: > 100 µM
  TGI: 56.2 µM
[2]
  growth at 10 µM: 118%
[3]
  GI50: 61.7 µM
  LC50: > 100 µM
  TGI: > 100 µM
[4]
  growth at 10 µM: 72.2%
[5]
  growth at 10 µM: 89.3%
[6]
  growth at 10 µM: 93.5%
[7]
  GI50: 40.7 µM
  LC50: > 100 µM
  TGI: > 100 µM
[8]
  GI50: 20.4 µM
  CC50: > 100 µM
  TGI: > 100 µM
[9]
  GI50: 47.9 µM
  LC50: > 100 µM
  TGI: > 100 µM
[10]
  GI50: 43.7 µM
  LC50: > 100 µM
  TGI: > 100 µM
[11]
  growth at 10 µM: 98.7%
[12]
  GI50: 26.9 µM
  LC50 (lethal concentration, 50% net cell kill): > 100 µM
  TGI: > 100 µM
[13]
  GI50: 27.5 µM
  LC50: > 100 µM
  TGI: > 100 µM
[14]
  GI50: 27.5 µM
  LC50: > 100 µM
  TGI: 81.3 µM
[15]
  growth at 10 µM: 104%
[16]
  GI50: 22.4 µM
  CC50: > 100 µM
  TGI: 69.2 µM
[17]
  growth at 10 µM: 99%
[18]
  GI50: 43.7 µM
  LC50 (concentration giving 50% net cell kill): > 100 µM
  TGI: > 100 µM
[19]
  GI50: 26.3 µM
  LC50: > 100 µM
  TGI: 74.1 µM
[20]
  GI50: 70.8 µM
  LC50: > 100 µM
  TGI: > 100 µM
[21]
  growth at 10 µM: 106%
[22]
  GI50: 26.3 µM
  LC50: > 100 µM
  TGI: > 100 µM
[23]
  growth at 10 µM: 84.6%
[24]
  growth at 10 µM: 87.1%
[25]
  GI50: 7.59 µM
  LC50 (concentration killing 50% of cells): > 100 µM
  TGI: > 100 µM
[26]
  growth at 10 µM: 95.9%
[27]
  growth at 10 µM: 91.2%
[28]
  growth at 10 µM: 61.2%
[29]
  growth at 10 µM: 106%

## CC(C)[C@@]12C[C@@H](NC(=O)CO)[C@@](C)(O1)[C@@H]1CC[C@@H](C)[C@H]1[C@@H]2OC(=O)/C=C/C1CCCCC1
[1]
  GI50: > 44.7 µM
  CC50: > 44.7 µM
  TGI: > 44.7 µM
[2]
  growth at 10 µM: 98.9%
[3]
  GI50: > 44.7 µM
  LC50: > 44.7 µM
  TGI: > 44.7 µM
[4]
  growth at 10 µM: 94.8%
[5]
  growth at 10 µM: 102%
[6]
  growth at 10 µM: 100%
[7]
  GI50: > 44.7 µM
  LC50: > 44.7 µM
  TGI: > 44.7 µM
[8]
  GI50: > 44.7 µM
  CC50: > 44.7 µM
  TGI: > 44.7 µM
[9]
  GI50: > 44.7 µM
  LC50: > 44.7 µM
  TGI: > 44.7 µM
[10]
  GI50: > 44.7 µM
  LC50: > 44.7 µM
  TGI: > 44.7 µM
[11]
  growth at 10 µM: 97.4%
[12]
  GI50: > 44.7 µM
  LC50 (lethal concentration, 50% net cell kill): > 44.7 µM
  TGI: > 44.7 µM
[13]
  GI50: > 44.7 µM
  LC50: > 44.7 µM
  TGI: > 44.7 µM
[14]
  GI50: > 44.7 µM
  LC50: > 44.7 µM
  TGI: > 44.7 µM
[15]
  growth at 10 µM: 103%
[16]
  GI50: > 44.7 µM
  CC50: > 44.7 µM
  TGI: > 44.7 µM
[17]
  growth at 10 µM: 88.7%
[18]
  GI50: > 44.7 µM
  LC50 (concentration giving 50% net cell kill): > 44.7 µM
  TGI: > 44.7 µM
[19]
  GI50: > 44.7 µM
  LC50: > 44.7 µM
  TGI: > 44.7 µM
[20]
  GI50: > 44.7 µM
  LC50: > 44.7 µM
  TGI: > 44.7 µM
[21]
  growth at 10 µM: 102%
[22]
  GI50: > 44.7 µM
  LC50: > 44.7 µM
  TGI: > 44.7 µM
[23]
  growth at 10 µM: 86.7%
[24]
  growth at 10 µM: 120%
[25]
  GI50: 28.2 µM
  LC50 (concentration killing 50% of cells): > 44.7 µM
  TGI: > 44.7 µM
[26]
  growth at 10 µM: 109%
[28]
  growth at 10 µM: 107%
[29]
  growth at 10 µM: 103%
